The results in this text go back to ChEMBL document CHEMBL3414478, “Activity of 2-aryl-2-(3-indolyl)acetohydroxamates against drug-resistant cancer cells” (J Med Chem, 2015).

As a reminder, the pIC50 is −log10 of the IC50, conventionally taken in molar units. For orientation: GI50 means the concentration giving 50% growth inhibition.

pIC50: −log10 of the molar value. Active and inactive are the calls of the source. The calls are words filed in the database; no cut-off is given here.

A short description of series [1]: Cytotoxicity against human NHLF cells assessed as cell growth after 48 hrs by MTT assay. Type of series: cell-based. The procedure, abridged: (§1)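 Normal fibroblasts (NHDF, NHLF) were grown in FGM-2 medium at 37 °C, 5% CO2, seeded at 4 × 10³/well and grown 24 h. Controls were 0.1% DMSO and 1 μM PAO. Quadruplicate wells, repeated at least twice.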
In general terms: Tetrazolium assays rely on reduction of a dye to a coloured formazan, in cell work by metabolically active cells.

In another series the test system is HeLa. The experiment in a line: Antiproliferative activity against human HeLa cells assessed as reduction in cell viability after 48 hrs by MTT assay. Type of series: functional, cell-based. The procedure, abridged:
(§2)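 MTT assay. HeLa and U87 cells were grown in DMEM + 10% FBS, and MCF-7 cells in RPMI + 10% FBS. Cells were seeded at 4 × 10³/well, grown 24 h, then exposed to 0.001–100 μM for 48 h. 0.1% DMSO was the negative control and 1 μM PAO the positive control. Quadruplicate wells, ≥2 repeats.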

Series [2] is described as follows: Antiproliferative activity against human GBM 031810 cells assessed as reduction in cell viability after 48 hrs by MTT assay. It counts as functional. The conditions noted are these: GBM 031810, 48 h. The procedure, abridged: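 Patient-derived glioblastoma neurosphere culture GBM 031810, kept in Neurobasal medium with B27, Glutamax, FGF-2 (20 ng/ml), EGF (20 ng/ml) and heparin; growth factors renewed twice weekly. GI50 is the average ± SD of three determinations.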

For a further series, the system named is MCF7. The experiment in a line: Antiproliferative activity against human MCF7 cells assessed as reduction in cell viability after 48 hrs by MTT assay. It counts as functional, cell-based. The conditions noted are these: MCF7, 48 h. The procedure, abridged: as §2
For a further series, the system named is NHDF. The series can be described thus: Cytotoxicity against human NHDF cells assessed as cell growth after 48 hrs by MTT assay. It counts as cell-based. The procedure, abridged:
as §1

The subject of series [3] is U-87MG ATCC. The experiment in a line: Antiproliferative activity against human U87 cells assessed as reduction in cell viability up to 100 uM after 48 hrs by MTT assay. It counts as functional, cell-based. Summed up:
(§3)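 Cells (U87 in DMEM, A549 in RPMI with 10% heat-inactivated FBS) were seeded at 4 × 10³/well, grown 24 h, then exposed to 0.001–100 μM compound (DMSO stocks) for 48 h at 37 °C, 5% CO₂. Quadruplicates, repeated at least twice; 0.1% DMSO negative control, 1 μM PAO positive control.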

A further series has as its system A549. The experiment in a line: Antiproliferative activity against human A549 cells assessed as reduction in cell viability up to 100 uM after 48 hrs by MTT assay. Type of series: functional, cell-based. The procedure, abridged: as §3
The subject of series [4] is U-87MG ATCC. The experiment in a line: Redifferentiation of human U87 cells assessed as nonmalignant state resembling reactive astrocyte/phenotype at 7 uM after 3 days. It counts as functional, cell-based. The conditions noted are these: in the assay text read “33 days” for “3 days”. Summed up:
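U87 cells were plated at 5 × 10⁴/well in DMEM/10% FBS. Next day they were re-fed and dosed at final concentrations between 15 and 5 μM, with medium not replaced afterwards. Morphology was followed for several weeks (33-day treatment shown at 7 μM) against untreated cells.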

Series [5] is described as follows: Antiproliferative activity against human U373 cells assessed as global growth ratio measured as cell growth at 25 uM after 24 hrs by Quantitative videomicroscopy relative to untreated control. It counts as functional, U-373MG ATCC. The conditions noted are these: in the assay text read “after 72 hrs” for “after 24 hrs”. Summed up: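 U373 cells were grown in RPMI + 10% heat-inactivated FBS and followed by computer-assisted phase-contrast videomicroscopy with 25 μM compound. The global growth ratio is the mean cell count per image at 24, 48 or 72 h divided by the count at 0 h, then normalised to the same ratio in the untreated control.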

Series [6] can be described thus: Antiproliferative activity against human U87 cells assessed as reduction in cell viability after 48 hrs by MTT assay. Type of series: functional, U-87MG ATCC. The conditions noted are these: U-87 MG. Summed up: as §2

As for `CN(C)c1ccc(C(C(=O)NO)c2c(-c3ccc4ccccc4c3)[nH]c3ccccc23)cc1` (centres undefined), the Activity result (in [1]; in the series on NHDF) was “Non-toxic” each time. For the same compound, the results for the pIC50 with HeLa and with MCF7 were 6.22 and 5.96, respectively. Further, the GI50 in series [2] is 5.6 µM.
Consider `O=C(NO)C(c1ccccc1)c1c(-c2ccc3ccccc3c2)n(Cc2ccccc2)c2ccccc12` (centres undefined), for which the pIC50 in the series with HeLa was 5.27; in the series with MCF7 it was 5.26.
As to `CCC(C)n1c(-c2ccc3ccccc3c2)c(C(C(=O)NO)c2ccccc2)c2ccccc21` (centres undefined), the pIC50 is 5.01 in the series with HeLa and 5.03 in the series on MCF7.
For `O=C(NO)C(c1ccc([N+](=O)[O-])cc1)c1c(-c2ccccc2)[nH]c2ccccc12` (centres undefined), the pIC50 in the series on HeLa and in the series on MCF7 was less than 4.30 throughout.
For the compound `Cn1c(-c2ccc3ccccc3c2)c(C(C(=O)NO)c2cccc(F)c2)c2ccccc21` (centres undefined), the negative-log IC50 (pIC50) was 4.43 in the series with HeLa and 4.59 in the series with MCF7.
As to `COc1ccc(-c2[nH]c3ccccc3c2C(C(=O)NO)c2ccccc2)cc1` (centres undefined), the pIC50 with HeLa and in the series with MCF7 was less than 4.30 in each case.
`Cc1ccc(C(C(=O)NO)c2c(-c3ccc4ccccc4c3)[nH]c3ccccc23)cc1` (centres undefined): the pIC50 was 5.20 in the series on HeLa and 5.31 in the series with MCF7.
For the compound `Cc1ccc(C(C(=O)NO)c2c(-c3ccc4ccccc4c3)[nH]c3ccccc23)cc1C` (centres undefined), the figures for the pIC50 with HeLa and in the series with MCF7 were 5.57 and 5.60, respectively.
In the same order, the values of `O=C(NO)C(c1ccccc1Br)c1c(-c2ccc3ccccc3c2)[nH]c2ccccc12` (centres undefined) are 4.89 and 5.57.
In the same order, the values of `Cn1c(-c2ccc3ccccc3c2)c(C(C(=O)NO)c2ccccc2Br)c2ccccc21` (centres undefined) are 4.62 and 4.95.
Take `NC(=O)C(c1ccccc1)c1c(-c2ccc3ccccc3c2)[nH]c2ccccc12` (centres undefined): the pIC50 was 5.03 in the series with HeLa and 4.94 in the series on MCF7.
`COc1ccc(C(C(=O)NO)c2c(-c3ccc4ccccc4c3)[nH]c3ccccc23)cc1OC` (centres undefined): the pIC50 was 4.57 in the series with HeLa and 5.62 in the series on MCF7.
Turning to `COc1cc([C@@H]2c3cc4c(cc3[C@H](O)[C@H]3COC(=O)[C@H]23)OCO4)cc(OC)c1OC`, the result in the series with U-87MG ATCC [3] and in the series on A549 was inactive.
As for `COc1ccc2[nH]c(-c3ccc4ccccc4c3)c(C(C(=O)NO)c3ccccc3)c2c1` (centres undefined), the pIC50 with HeLa and in the series with MCF7 was less than 4.30 each time.
`Cn1c(-c2ccc3ccccc3c2)c(C(C(=O)NO)c2ccccc2)c2ccccc21` (centres undefined): the pIC50 was 4.71 in the series with HeLa and 5.00 in the series with MCF7.
As to `O=C(NO)C(c1ccc(Cl)c(Cl)c1)c1c(-c2ccc3ccccc3c2)[nH]c2ccccc12` (centres undefined), the pIC50 in the series on HeLa is 4.50; in the series on MCF7, 4.91.
Taken in the same sequence, the figures for `CCN(CC)c1ccc(C(C(=O)NO)c2c(-c3ccc4ccccc4c3)[nH]c3ccccc23)cc1` (centres undefined) were 5.39 and 5.10.
For `O=C(NO)C(c1ccccc1)c1c(-c2ccccc2)[nH]c2ccccc12` (centres undefined), the pIC50 with HeLa was 4.64; in the series with MCF7, 4.51.
`O=C(NO)C(c1cccc(F)c1)c1c(-c2ccc3ccccc3c2)[nH]c2ccccc12` (centres undefined): the pIC50 in the series with HeLa is 4.48; in the series on MCF7, 4.69.
As to `CCCCn1c(-c2ccc3ccccc3c2)c(C(C(=O)NO)c2ccc(C(C)C)cc2)c2ccccc21` (centres undefined), the pIC50 in the series with HeLa was 5.18; with MCF7, 5.11.
With `O=C(NO)C(c1ccccc1)c1c(-c2ccc3ccccc3c2)[nH]c2ccccc12` (centres undefined), the Activity result in series [1] was “Non-toxic”; in series [5] it was 30%; in the series on NHDF it was “Non-toxic”. The result with U-87MG ATCC [4] was Active. Further, the pIC50 in the series on HeLa is 5.44; with MCF7, 5.47. Moreover, in series [2], the GI50 is 0.8 µM.
Consider `O=C(NO)C(c1ccc(F)cc1)c1c(-c2ccc3ccccc3c2)[nH]c2ccccc12` (centres undefined), for which the negative-log IC50 (pIC50) with HeLa was 4.74; with MCF7 it was 5.20.
As to `N#CC(c1ccccc1)c1c(-c2ccc3ccccc3c2)[nH]c2ccccc12` (centres undefined), the results for the pIC50 in the series on HeLa and with MCF7 were 4.76 and 4.69, respectively.
`CCCCn1c(-c2ccc3ccccc3c2)c(C(C(=O)NO)c2ccccc2)c2ccccc21` (centres undefined): the pIC50 in the series with HeLa was 5.25; in the series on MCF7 it was 5.11.
Turning to `O=C(NO)C(c1ccccc1)c1c(-c2ccccc2[N+](=O)[O-])[nH]c2ccccc12` (centres undefined), the pIC50 with HeLa and with MCF7 was less than 4.30 each time.
On to `Cc1cccc(C(C(=O)NO)c2c(-c3ccc4ccccc4c3)[nH]c3ccccc23)c1` (centres undefined), for which the negative logarithm of the IC50 (pIC50) in the series on HeLa was 5.16; with MCF7, 5.13.
Take `Cc1[nH]c2ccccc2c1C(C(=O)NO)c1ccccc1` (centres undefined): the pIC50 in the series with HeLa and in the series on MCF7 was less than 4.30 in each case.
In the case of `Cc1ccc2[nH]c(-c3ccc4ccccc4c3)c(C(C(=O)NO)c3ccccc3)c2c1` (centres undefined), the pIC50 in the series with HeLa and in the series with MCF7 was less than 4.30 each time.
On to `O=C(NO)C(c1ccccc1Cl)c1c(-c2ccc3ccccc3c2)[nH]c2ccccc12` (centres undefined), for which the pIC50 in the series on HeLa was 4.51; with MCF7 it was 5.31.
As to `O=C(NO)C(c1ccccc1)c1c(-c2cccc3ccccc23)[nH]c2ccccc12` (centres undefined), the negative logarithm of the IC50 (pIC50) in the series with HeLa is 4.59; in the series on MCF7, 4.49.
On to `CC(C)c1ccc(C(C(=O)NO)c2c(-c3ccc4ccccc4c3)[nH]c3ccccc23)cc1` (centres undefined), for which the pIC50 in the series on HeLa is 6.17; in the series with MCF7 it was 5.85. In addition, the GI50 in [2] came out at 3.4 µM; in series [6], 5 µM.
Take `Cn1nnc2c(C(N)=O)ncn2c1=O` [TEMOZOLOMIDE]: the GI50 in series [2] was greater than 1000 µM.
Consider `O=C(NO)C(c1ccc(OC(F)(F)F)cc1)c1c(-c2ccc3ccccc3c2)[nH]c2ccccc12` (centres undefined), for which the results for the pIC50 in the series with HeLa and with MCF7 were 4.56 and 4.99, respectively.
For the compound `CC(=O)O[C@H]1C(=O)[C@@]2(C)[C@H]([C@H](OC(=O)c3ccccc3)[C@]3(O)C[C@H](OC(=O)[C@H](O)[C@@H](NC(=O)c4ccccc4)c4ccccc4)C(C)=C1C3(C)C)[C@]1(OC(C)=O)CO[C@@H]1C[C@@H]2O`, the outcome in the series on U-87MG ATCC [3] and in the series on A549 was inactive.
Regarding `CCOc1ccc(C(C(=O)NO)c2c(-c3ccc4ccccc4c3)[nH]c3ccccc23)cc1` (centres undefined), the pIC50 was 4.76 in the series with HeLa and 5.07 in the series with MCF7.
